# Organism: Bos taurus
# Assay: Inhibition of tubulin polymerization
# Format: functional
# Conditions: not given
# Summary of the method: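 Bovine brain tubulin, purified to electrophoretic homogeneity, was preincubated at 37 °C with a range of compound concentrations and then chilled on ice. GTP was added and polymerization followed at 37 °C by turbidity at 350 nm. Extent was read at 20 min against two controls per experiment, and IC50 was determined graphically. Actives were run in ≥3 independent assays, inactives (IC50 > 40 μM) in ≥2.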
row,Structure (SMILES),IC50 [µM]
1,CCNC(=O)/C(=C/c1ccc(OC)cc1)c1cc(OC)c(OC)c(OC)c1,> 40
2,COc1ccc(/C=C/c2ccc(OC)c(OC)c2)cc1,> 40
3,CNC(=O)/C(=C/c1ccc(OC)cc1)c1cc(OC)c(OC)c(OC)c1,35
4,COc1ccc(CC2c3cc(OC)c(OC)c(OC)c3CCN2C)cc1 (stereo not given),> 40
5,COc1ccc(Cc2cc(OC)c(OC)c(OC)c2)cc1,15
6,COc1ccc(/C(=C\c2cc(OC)c(OC)c(OC)c2)C(=O)O)cc1,> 40
7,COc1cc(/C=C/c2ccc(C)cc2)cc(OC)c1OC,> 40
8,COc1ccc(C(=O)c2c3cc(OC)c(OC)c(OC)c3cc[n+]2C)cc1,> 40
9,COc1cc(CCc2ccc(C)cc2)cc(OC)c1OC,21
10,COc1ccc(C2Cc3cc(OC)c(OC)c(OC)c3C2=O)cc1 (stereo not given),> 40
11,COc1ccc(CC2NCCc3c2cc(OC)c(OC)c3OC)cc1 (stereo not given),> 40
12,"COc1ccc(/C=C\c2ccc(OC)c(OC)c2)cc1 [7Z-3,4,4'-TRIMETHOXYSTILBENE]",18
13,COc1cc2ccc3c(OC)cccc3c2c(OC)c1OC,> 40
14,CCc1ccc(CCc2cc(OC)c(OC)c(OC)c2)cc1,18
15,CCCOc1ccc(/C=C/c2cc(OC)c(OC)c(OC)c2)cc1,> 40

# Test system: MLM
# Assay: Cytotoxicity against human MLM melanoma cell line.
# Format: functional
# Conditions: read-out: ED50 (the source's name)
# Summary of the method: (§1)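 MTT colorimetric assay run in the Purdue Cell Culture Laboratory. Poorly water-soluble compounds were serially diluted in DMSO and added as 0.5 μL aliquots per well. Cells were incubated with compound for 6 days before MTT was added. […] The reported ED50 is the mean of two determinations.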
row,Structure (SMILES),EC50 [µM]
1,CCNC(=O)/C(=C/c1ccc(OC)cc1)c1cc(OC)c(OC)c(OC)c1,> 25
2,COc1ccc(/C=C/c2ccc(OC)c(OC)c2)cc1,> 25
3,CNC(=O)/C(=C/c1ccc(OC)cc1)c1cc(OC)c(OC)c(OC)c1,93
4,COc1ccc(CC2c3cc(OC)c(OC)c(OC)c3CCN2C)cc1 (stereo not given),> 25
5,COc1ccc(Cc2cc(OC)c(OC)c(OC)c2)cc1,1.3
6,COc1ccc(/C(=C\c2cc(OC)c(OC)c(OC)c2)C(=O)O)cc1,> 25
7,COc1cc(/C=C/c2ccc(C)cc2)cc(OC)c1OC,6.3
8,COc1ccc(C(=O)c2c3cc(OC)c(OC)c(OC)c3cc[n+]2C)cc1,> 25
9,COc1cc(CCc2ccc(C)cc2)cc(OC)c1OC,1.4
10,COc1ccc(C2Cc3cc(OC)c(OC)c(OC)c3C2=O)cc1 (stereo not given),> 25
11,COc1ccc(CC2NCCc3c2cc(OC)c(OC)c3OC)cc1 (stereo not given),> 25
12,"COc1ccc(/C=C\c2ccc(OC)c(OC)c2)cc1 [7Z-3,4,4'-TRIMETHOXYSTILBENE]",> 25
13,COc1cc2ccc3c(OC)cccc3c2c(OC)c1OC,> 25
14,CCc1ccc(CCc2cc(OC)c(OC)c(OC)c2)cc1,0.27
15,CCCOc1ccc(/C=C/c2cc(OC)c(OC)c(OC)c2)cc1,> 25

# Test system: A549
# Assay: Compound was evaluated for cytotoxicity against human A-549 non-small cell lung cancer cell line.
# Format: functional
# Conditions: read-out: ED50 (the source's name)
# Summary of the method: as §1
row,Structure (SMILES),EC50 [µM]
1,COc1cccc2c1C(=O)c1c(O)c3c(c(O)c1C2=O)C[C@@](O)(C(=O)CO)C[C@@H]3O[C@H]1C[C@H](N)[C@H](O)[C@H](C)O1 [DOXORUBICIN],0.029
2,CCNC(=O)/C(=C/c1ccc(OC)cc1)c1cc(OC)c(OC)c(OC)c1,3.4
3,COc1ccc(/C=C/c2ccc(OC)c(OC)c2)cc1,11.7
4,CNC(=O)/C(=C/c1ccc(OC)cc1)c1cc(OC)c(OC)c(OC)c1,2.4
5,COc1ccc(CC2c3cc(OC)c(OC)c(OC)c3CCN2C)cc1 (stereo not given),11.4
6,COc1ccc(Cc2cc(OC)c(OC)c(OC)c2)cc1,1.5
7,COc1ccc(/C(=C\c2cc(OC)c(OC)c(OC)c2)C(=O)O)cc1,5.2
8,COc1cc(/C=C/c2ccc(C)cc2)cc(OC)c1OC,1.1
9,COc1ccc(C(=O)c2c3cc(OC)c(OC)c(OC)c3cc[n+]2C)cc1,> 25
10,COc1cc(CCc2ccc(C)cc2)cc(OC)c1OC,0.18
11,COc1ccc(C2Cc3cc(OC)c(OC)c(OC)c3C2=O)cc1 (stereo not given),> 25
12,COc1ccc(CC2NCCc3c2cc(OC)c(OC)c3OC)cc1 (stereo not given),19.3
13,"COc1ccc(/C=C\c2ccc(OC)c(OC)c2)cc1 [7Z-3,4,4'-TRIMETHOXYSTILBENE]",> 25
14,COc1cc2ccc3c(OC)cccc3c2c(OC)c1OC,> 25
15,CCc1ccc(CCc2cc(OC)c(OC)c(OC)c2)cc1,0.088
16,CCCOc1ccc(/C=C/c2cc(OC)c(OC)c(OC)c2)cc1,9.2

# Test system: SK-MEL-5
# Assay: Compound was evaluated for cytotoxicity against human SKMEL-5 melanoma cell line.
# Format: functional
# Conditions: read-out: ED50 (the source's name)
# Summary of the method: as §1
row,Structure (SMILES),EC50 [µM]
1,COc1cccc2c1C(=O)c1c(O)c3c(c(O)c1C2=O)C[C@@](O)(C(=O)CO)C[C@@H]3O[C@H]1C[C@H](N)[C@H](O)[C@H](C)O1 [DOXORUBICIN],0.032
2,CCNC(=O)/C(=C/c1ccc(OC)cc1)c1cc(OC)c(OC)c(OC)c1,7.05
3,COc1ccc(/C=C/c2ccc(OC)c(OC)c2)cc1,> 25
4,CNC(=O)/C(=C/c1ccc(OC)cc1)c1cc(OC)c(OC)c(OC)c1,2.4
5,COc1ccc(CC2c3cc(OC)c(OC)c(OC)c3CCN2C)cc1 (stereo not given),8.8
6,COc1ccc(Cc2cc(OC)c(OC)c(OC)c2)cc1,1.2
7,COc1ccc(/C(=C\c2cc(OC)c(OC)c(OC)c2)C(=O)O)cc1,2.3
8,COc1cc(/C=C/c2ccc(C)cc2)cc(OC)c1OC,0.8
9,COc1ccc(C(=O)c2c3cc(OC)c(OC)c(OC)c3cc[n+]2C)cc1,> 25
10,COc1cc(CCc2ccc(C)cc2)cc(OC)c1OC,0.27
11,COc1ccc(C2Cc3cc(OC)c(OC)c(OC)c3C2=O)cc1 (stereo not given),> 25
12,COc1ccc(CC2NCCc3c2cc(OC)c(OC)c3OC)cc1 (stereo not given),> 25
13,"COc1ccc(/C=C\c2ccc(OC)c(OC)c2)cc1 [7Z-3,4,4'-TRIMETHOXYSTILBENE]",> 25
14,COc1cc2ccc3c(OC)cccc3c2c(OC)c1OC,12
15,CCc1ccc(CCc2cc(OC)c(OC)c(OC)c2)cc1,0.047
16,CCCOc1ccc(/C=C/c2cc(OC)c(OC)c(OC)c2)cc1,> 25

# Test system: MLM
# Assay: Compound was evaluated for cytotoxicity against human MLM melanoma cell line.
# Format: functional
# Conditions: read-out: ED50
# Summary of the method: as §1
row,Structure (SMILES),EC50 [µM]
1,COc1cccc2c1C(=O)c1c(O)c3c(c(O)c1C2=O)C[C@@](O)(C(=O)CO)C[C@@H]3O[C@H]1C[C@H](N)[C@H](O)[C@H](C)O1 [DOXORUBICIN],0.13

# Test system: HT-29
# Assay: Cytotoxicity against human HT-29 colon cell line.
# Format: functional
# Conditions: read-out: ED50 (the source's name)
# Summary of the method: as §1
row,Structure (SMILES),EC50 [µM]
1,COc1cccc2c1C(=O)c1c(O)c3c(c(O)c1C2=O)C[C@@](O)(C(=O)CO)C[C@@H]3O[C@H]1C[C@H](N)[C@H](O)[C@H](C)O1 [DOXORUBICIN],0.055
2,CCNC(=O)/C(=C/c1ccc(OC)cc1)c1cc(OC)c(OC)c(OC)c1,1.8
3,COc1ccc(/C=C/c2ccc(OC)c(OC)c2)cc1,> 25
4,CNC(=O)/C(=C/c1ccc(OC)cc1)c1cc(OC)c(OC)c(OC)c1,2.6
5,COc1ccc(CC2c3cc(OC)c(OC)c(OC)c3CCN2C)cc1 (stereo not given),9.7
6,COc1ccc(Cc2cc(OC)c(OC)c(OC)c2)cc1,1.3
7,COc1ccc(/C(=C\c2cc(OC)c(OC)c(OC)c2)C(=O)O)cc1,5.9
8,COc1cc(/C=C/c2ccc(C)cc2)cc(OC)c1OC,0.9
9,COc1ccc(C(=O)c2c3cc(OC)c(OC)c(OC)c3cc[n+]2C)cc1,> 25
10,COc1cc(CCc2ccc(C)cc2)cc(OC)c1OC,0.1
11,COc1ccc(C2Cc3cc(OC)c(OC)c(OC)c3C2=O)cc1 (stereo not given),> 25
12,COc1ccc(CC2NCCc3c2cc(OC)c(OC)c3OC)cc1 (stereo not given),20.2
13,"COc1ccc(/C=C\c2ccc(OC)c(OC)c2)cc1 [7Z-3,4,4'-TRIMETHOXYSTILBENE]",> 25
14,COc1cc2ccc3c(OC)cccc3c2c(OC)c1OC,9.3
15,CCc1ccc(CCc2cc(OC)c(OC)c(OC)c2)cc1,0.016
16,CCCOc1ccc(/C=C/c2cc(OC)c(OC)c(OC)c2)cc1,> 25

# Test system: MCF7
# Assay: Cytotoxicity against human MCF-7 breast cancer cell line.
# Format: functional
# Conditions: read-out: ED50 (the source's name)
# Summary of the method: as §1
row,Structure (SMILES),EC50 [µM]
1,COc1cccc2c1C(=O)c1c(O)c3c(c(O)c1C2=O)C[C@@](O)(C(=O)CO)C[C@@H]3O[C@H]1C[C@H](N)[C@H](O)[C@H](C)O1 [DOXORUBICIN],0.031
2,CCNC(=O)/C(=C/c1ccc(OC)cc1)c1cc(OC)c(OC)c(OC)c1,3.7
3,COc1ccc(/C=C/c2ccc(OC)c(OC)c2)cc1,> 25
4,CNC(=O)/C(=C/c1ccc(OC)cc1)c1cc(OC)c(OC)c(OC)c1,5
5,COc1ccc(CC2c3cc(OC)c(OC)c(OC)c3CCN2C)cc1 (stereo not given),22.7
6,COc1ccc(Cc2cc(OC)c(OC)c(OC)c2)cc1,1.9
7,COc1ccc(/C(=C\c2cc(OC)c(OC)c(OC)c2)C(=O)O)cc1,1.9
8,COc1cc(/C=C/c2ccc(C)cc2)cc(OC)c1OC,1.9
9,COc1ccc(C(=O)c2c3cc(OC)c(OC)c(OC)c3cc[n+]2C)cc1,> 25
10,COc1cc(CCc2ccc(C)cc2)cc(OC)c1OC,0.22
11,COc1ccc(C2Cc3cc(OC)c(OC)c(OC)c3C2=O)cc1 (stereo not given),> 25
12,COc1ccc(CC2NCCc3c2cc(OC)c(OC)c3OC)cc1 (stereo not given),> 25
13,"COc1ccc(/C=C\c2ccc(OC)c(OC)c2)cc1 [7Z-3,4,4'-TRIMETHOXYSTILBENE]",> 25
14,COc1cc2ccc3c(OC)cccc3c2c(OC)c1OC,14.6
15,CCc1ccc(CCc2cc(OC)c(OC)c(OC)c2)cc1,0.16
16,CCCOc1ccc(/C=C/c2cc(OC)c(OC)c(OC)c2)cc1,12.5

# Source: ChEMBL document CHEMBL1126297, “Synthesis and evaluation of analogues of (Z)-1-(4-methoxyphenyl)-2-(3,4,5-trimethoxyphenyl)ethene as potential cytotoxic and antimitotic agents” (J Med Chem, 1992)
